Bioassay records from PubChem BioAssay.
PP1 inh: blocks human PP1-alpha phosphatase, a PP5 counter-screen. P62136. purified PP1alpha, OMFP fluorescence. inhibition, % at 6.7 µM. 320,000 compounds, 0.9% hits. AID 2235;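 active = inhibition above the mean inhibition of all tested compounds plus 3 SD, computed separately for each screening campaign, cut at about 15% in these data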
Target sequence (P62136 whole entry, looked up): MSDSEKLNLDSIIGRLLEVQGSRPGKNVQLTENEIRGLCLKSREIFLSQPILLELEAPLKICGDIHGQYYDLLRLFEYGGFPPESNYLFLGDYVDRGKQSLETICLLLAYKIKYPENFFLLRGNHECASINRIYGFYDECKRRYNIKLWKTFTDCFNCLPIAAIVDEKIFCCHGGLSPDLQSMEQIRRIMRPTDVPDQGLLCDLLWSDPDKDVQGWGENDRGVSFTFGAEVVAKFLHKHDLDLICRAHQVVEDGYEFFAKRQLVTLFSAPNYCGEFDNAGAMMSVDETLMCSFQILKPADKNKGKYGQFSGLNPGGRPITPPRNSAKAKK
core dimer inh: blocks dimerization of HCV core protein; TR-FRET GST/Flag-core106 dimerization, 1536-well; inhibition, % at 5 µM; 300,000 compounds, 0.33% hits;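 active = inhibition above the mean of all tested compounds plus 3 SD, set per screening campaign, cut at about 45% in these data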
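Test system: GST/Flag-tagged HCV core106 proteins; Medium: KF-containing HEPES buffer, pH 7.45, DTT, CHAPS, BSA; Times: compound-protein-antibody incubation 4 h at 22.5 °C; Detection: TR-FRET 671 and 617 nm emission; Benchmarks: wells lacking GST-core106 and wells with excess unlabelled core106.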
ZTA counter: ZTA (EBV) inhibition in EBNA-1 counter-screen | inhibition, % at 11 µM | ZTA-DNA binding, fluorescence polarization | 320,000 compounds, 0.15% hits; in the data active = inhibition above about 33%
Target sequence (P03206 whole entry, looked up): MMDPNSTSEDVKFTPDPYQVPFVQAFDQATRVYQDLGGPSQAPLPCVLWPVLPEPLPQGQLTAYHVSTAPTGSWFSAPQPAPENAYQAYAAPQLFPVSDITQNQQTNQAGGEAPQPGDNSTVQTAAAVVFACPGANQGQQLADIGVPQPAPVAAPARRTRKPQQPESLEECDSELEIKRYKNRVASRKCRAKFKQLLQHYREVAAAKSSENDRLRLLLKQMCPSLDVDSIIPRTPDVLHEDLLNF
EBNA-1 inhibitor: blocks EBNA-1 binding to DNA; EBNA-1 DNA binding, fluorescence polarization; inhibition, % at 14.8 µM; 300,000 compounds, 0.34% hits; AID 1950; in the data active = inhibition above about 28%
PP5 inh: PP5 (human) phosphatase inhibition | P53041 | 320,000 compounds, 0.18% hits | inhibition, % at 6.7 µM | purified PP5c, OMFP substrate fluorescence;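 active = inhibition above the campaign's mean inhibition across all tested compounds plus 3 SD, cut at about 9.5% in these data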
PP1 inh confirm: human PP1 phosphatase inhibition, confirmation; purified PP1alpha, OMFP substrate fluorescence; shares compounds with PP1 inh; inhibition, % at 6.7 µM; 1,900 compounds, 52% hits; AID 2358;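 active = mean PP1 inhibition above a set limit taken from the earlier primary screen, cut at about 15% in these data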
PP5 counter: counter-screen for PP1 inhibitors: human PP5 phosphatase inhibition. shares compounds with PP1 inh. purified PP5c, OMFP fluorescence. inhibition, % at 6.7 µM. 1,900 compounds, 4% hits;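 active = mean PP5 inhibition over triplicate wells above about 9.5% taken from the earlier PP1 screen, limit read from the data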
Of the large screens only hits and unclear results are named; the others gave an inactive call (follow-up assays come after a bar, where shown). Compounds with a hit are over-represented: about 1.7% of the library has one in this group of screens.

Cc1ccc(S(=O)(=O)NC(=O)c2ccc(F)cc2)c(C)c1	none
Cc1nnc(NC(=O)c2cc(-c3ccco3)nc3ccccc23)s1	PP1 inh 30, core dimer inh 78 | PP1 inh confirm inactive | PP5 counter inactive
CC1C(=O)Nc2ccc(S(=O)(=O)N3CCCCCC3)cc21 (stereo not given)	none (no result: core dimer inh, EBNA-1 inhibitor)
CCOC(=O)c1cnc(-n2[nH]c(C)c(Cc3ccccc3)c2=O)[nH]c1=O	PP1 inh 28 | PP1 inh confirm inactive | PP5 counter inactive
COc1ccc(C2=NN(C(=O)c3cccs3)C(c3ccccc3O)C2)cc1 (stereo not given)	PP1 inh 27 | PP1 inh confirm 19 | PP5 counter inactive
Cc1cc2oc(C(=O)Nc3ccc(S(=O)(=O)Nc4nccs4)cc3)cc(=O)c2cc1Cl	PP1 inh 39, core dimer inh 58 | PP1 inh confirm 31 | PP5 counter inactive
COc1cccc(-c2nc(CS(=O)(=O)CC(=O)Nc3c(C)cccc3C)c(C)o2)c1	none
Cc1ccc(Cn2nnc3c(=O)[nH]c(C4CCN(S(=O)(=O)c5cc(C)ccc5C)CC4)nc32)cc1	PP1 inh 28 | PP1 inh confirm 24 | PP5 counter inactive
C=CCSC(=C(C#N)C#N)c1cc2c([nH]1)CCCC2	none
COC(=O)CCCC1=CC2=CC(=O)C(C)(OC(=O)c3cccs3)C(=O)C2=CN1CCc1c[nH]c2ccccc12 (stereo not given)	none
COc1ncccc1C(=O)N1CCCC(N2CCN(c3ccc(F)cc3)CC2)C1 (stereo not given)	none
O=C(N/N=C/c1cc2ccccc2nc1Cl)/C(=C/c1cccs1)NC(=O)c1ccccc1	PP1 inh 18 | PP1 inh confirm inactive | PP5 counter inactive
CC1CCCCN1S(=O)(=O)c1ccc(C(=O)Nc2nnc(C3CC3)o2)cc1 (stereo not given)	PP1 inh 19.9 | PP1 inh confirm inactive | PP5 counter inactive
C#CCOCCOCCOCCNc1nc(N2CCN(C(=O)[C@H](Cc3ccc(O)cc3)n3cc([C@@H](N)C(C)CC)nn3)CC2)nc(N2CCN(C(=O)[C@H](Cc3cc4ccccc4[nH]3)n3cc([C@@H](N)CC(C)C)nn3)CC2)n1 (stereo not given in full)	PP1 inh 20.0 | PP1 inh confirm inactive | PP5 counter inactive
O=C(O)c1cc(-c2ccccc2)n(-c2ccc(F)cc2)n1	PP1 inh 29 | PP1 inh confirm 18 | PP5 counter inactive
O=C(N/N=C/c1ccco1)c1cc(-c2ccccc2)n[nH]1	none
O=C(O)c1cc(-c2ccccc2)n(-c2ccc(Cl)cc2Cl)n1	PP1 inh 38 | PP1 inh confirm 36 | PP5 counter inactive
O=C(Cn1cc2c(n1)CCCC2)N1CCc2ccccc21	none
COCCn1c(C)cc(C2=NNC(=Nc3ccccc3)SC2)c1C	none
CCCCCCCC/C=C\CCCCCCCC(=O)NCCc1ccc(O)c(O)c1	PP1 inh 16, PP5 inh 15 | PP1 inh confirm inactive | PP5 counter inactive
Cn1c(SCC(=O)N2CCc3ccccc32)nnc1-c1ccc(S(=O)(=O)N2CCCC2)cc1	none
CCC1CCc2sc(C(=O)OCC(=O)N(CCOC)c3c(N)n(Cc4ccccc4)c(=O)[nH]c3=O)cc2C1 (stereo not given)	none
CC1(C)Cc2c(C#N)c(N3CCN(C(=O)c4ccco4)CC3)nc(-c3ccco3)c2CS1	PP1 inh 19, core dimer inh 72 | PP1 inh confirm inactive | PP5 counter inactive
Cc1cccc(Nc2nc(NCc3ccco3)c3ccccc3n2)c1	PP1 inh 25, PP5 inh 10 | PP1 inh confirm inactive | PP5 counter inactive
O=C1CCC(=O)O1	none (no result: core dimer inh, EBNA-1 inhibitor)
COc1ccc(-c2nn(C)c(=O)c3ccccc23)cc1CNC(=O)NC1CCCCC1	none
Cc1nc([N+](=O)[O-])c(C(=O)OCc2cccc(Br)c2)n1C	none
CCOC(=O)c1sc(N2C(=O)C(O)=C(C(=O)c3ccco3)C2c2ccc([N+](=O)[O-])cc2)nc1C (stereo not given)	PP1 inh 41 | PP1 inh confirm 36 | PP5 counter inactive
Cc1ccc(C)c(Cn2nnc3c(=O)[nH]c(C4CCN(S(=O)(=O)c5ccc(S(=O)(=O)NC6CC6)cc5)CC4)nc32)c1	PP1 inh 18 | PP1 inh confirm 15 | PP5 counter inactive
Oc1ccc(/C=N/Nc2ccc(Cl)nn2)c(O)c1O	PP1 inh 17.7 | PP1 inh confirm 38.2 | PP5 counter inactive
COc1ccc(C2C(C(=O)c3ccco3)=C(O)C(=O)N2CCc2ccccc2)cc1OC (stereo not given)	PP1 inh 30 | PP1 inh confirm 29 | PP5 counter inactive
COc1ccc(CN2C(=O)c3cccnc3C2O)cc1 (stereo not given)	PP1 inh 34 | PP1 inh confirm 25 | PP5 counter inactive
Cc1ccc(/C=N/n2c(C)nc3ccccc3c2=O)s1	none
COc1ccc(CNC(=O)CCn2c(=O)oc3ccccc32)cc1	none
COCCN1C=C2C(=O)C(C)(OC(=O)CCC(=O)OC)C(=O)C(Br)=C2C=C1c1ccc(OC)cc1 (stereo not given)	none
CC(=O)Nc1cc(C)nn1-c1nc2ccccc2s1	none
CCOC(=O)C1=CC[C@H]2c3c(c4ccccc4n3C)C(=O)C1N2C(=O)OC(C)(C)C	none (no result: core dimer inh, EBNA-1 inhibitor)
O=[N+]([O-])c1cc(Cl)cc(/C=N/NC(=S)Nc2ccc(S(=O)(=O)N3CCOCC3)cc2)c1O	PP1 inh 19 | PP1 inh confirm 19 | PP5 counter inactive
COCCn1c(C)cc(C2=NNC(=Nc3ccc(OC)cc3)SC2)c1C	PP1 inh 20 | PP1 inh confirm inactive | PP5 counter inactive
Cc1ccc2ccccc2[n+]1CCCS(=O)(=O)[O-]	none
CCCCCC(=O)N1CC2(CC(c3cccc(NC(=O)CC)c3)=NO2)C[C@H]1C(N)=O (stereo not given in full)	none
Cc1ccc(C(=O)NCC(C)NC(=O)c2ccc(C)c([N+](=O)[O-])c2)cc1[N+](=O)[O-] (stereo not given)	none
NC(CCCCc1ccccc1)c1cccc2ccccc12 (stereo not given)	none
CC1(O)C(=O)C=C2C=C(c3ccsc3)OC=C2C1=O (stereo not given)	PP1 inh 18.0 | PP1 inh confirm inactive | PP5 counter inactive
COc1ccc(C2CC(=O)CC(=O)C2n2cncn2)cc1 (stereo not given)	none
CC(=O)NC(CC(=O)OCC(=O)N1CCc2ccccc21)c1ccccc1 (stereo not given)	none
COc1cccc(N(C(=O)CS(=O)CC(=O)Nc2ccc(F)cc2)C(C(=O)NC2CCCCC2)c2cccs2)c1 (stereo not given)	PP1 inh 20 | PP1 inh confirm 28 | PP5 counter inactive
N#Cc1c(-c2ccccc2)nc(SCC(=O)N2c3ccccc3Sc3ccccc32)[nH]c1=O	PP1 inh 21 | PP1 inh confirm 17 | PP5 counter inactive
COc1ccc(NC(=O)CN(C)CC(=O)Nc2sc3c(c2C#N)CCC3)cc1	none (no result: core dimer inh, EBNA-1 inhibitor)
CCc1ccc(NS(=O)(=O)c2ccc3[nH]cc(C(=O)N4CCc5ccccc54)c(=O)c3c2)cc1	PP1 inh 19 | PP1 inh confirm inactive | PP5 counter inactive
COc1ccc(N2CCN(C(=O)CCc3nnc4ccc(N5CCCC5)nn34)CC2)cc1	none
Cc1cc(-c2cc(C(=O)NCc3ccccc3)on2)nc(NCC2CC2)n1	none
O=C1NC(c2cccs2)Nc2sc3c(c21)CCCC3 (stereo not given)	none
C/C(=N/O)c1ccccn1	PP1 inh 36 | PP1 inh confirm inactive | PP5 counter inactive
CCCCN1C(=O)C(=O)N(CC(=O)NC2CCCc3ccccc32)C1=O (stereo not given)	none
